# Several values for one entry are separate records, joined by “and”; a condition that tells them apart may be missing. Identical values can stand only once.
# Legend:
# Mus musculus [1] = assay: BDF1 male mice were administered with 200 mg/kg ip and percent change in iron levels was determined in Spleen; format: functional; settings: route intraperitoneal
# Method in brief: (§1)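 Male BDF1 mice made iron-overloaded by transfusion of washed, heat-treated (50 °C, 30 min) canine red cells. Dosing began 2 days after the last transfusion, once daily for 7 days, in distilled water or 2% Polysorbate 80 suspension. Daily group urine was collected. Pooled feces were digested in 1 N HCl (90 °C, 30 min). Liver and spleen were homogenized in saline. Iron was measured by atomic absorption and expressed as % change vs transfused controls.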
# Mus musculus [2] = assay: BDF1 male mice were administered with 200 mg/kg po and percent change in iron levels was determined in Feces; format: functional
# Method in brief: (§2)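 Hypertransfused male BDF1 mice (canine red cells, washed and heated at 50 °C for 30 min) were dosed orally for 7 days with compound in distilled water or a fine suspension with Polysorbate 80 (2% final). Daily group urine and pooled feces (1 N HCl digest, 90 °C, 30 min, triplicate) were collected, and liver and spleen were homogenized. Iron was measured by atomic absorption and reported as % change vs transfused control.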
# Mus musculus [3] = assay: BDF1 male mice were administered with 200 mg/kg po and percent change in iron levels was determined in Liver; format: functional; method in brief: as §2
# Mus musculus [4] = assay: BDF1 male mice were administered with 200 mg/kg ip and percent change in iron levels was determined in Liver; format: functional; settings: route intraperitoneal; method in brief: as §1
# Mus musculus [5] = assay: BDF1 male mice were administered with the compound and number of survivors was determined at a dose 200 mg/kg peroral out of 10 tested; format: functional; settings: route oral
# Method in brief: (§3)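 Male BDF1 mice were iron-loaded by transfusion of canine red cells. The cells were heparinised, washed twice in isotonic saline and heated at 50 °C for 30 min. Dosing started two days after the last transfusion, once daily for 7 consecutive days. Compounds were given in distilled water or as a fine aqueous suspension with Polysorbate 80 (2% final). Toxic signs were recorded daily and survivors counted per group.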
# Mus musculus [6] = assay: BDF1 male mice were administered with 200 mg/kg ip and percent change in iron levels was determined in Urine; format: functional; settings: route intraperitoneal; method in brief: as §1
# Mus musculus [7] = assay: BDF1 male mice were administered with 200 mg/kg po and percent change in iron levels was determined in Spleen; format: functional; method in brief: as §2
# Mus musculus [8] = assay: BDF1 male mice were administered with the compound and number of survivors was determined at a dose 200 mg/kg ip out of 10 tested; format: functional; settings: route intraperitoneal; method in brief: as §3
# Mus musculus [9] = assay: BDF1 male mice were administered with 200 mg/kg poand percent change in iron levels was determined in Urine; format: functional; method in brief: as §2
# Mus musculus [10] = assay: BDF1 male mice were administered with 200 mg/kg ip and percent change in iron levels was determined in Feces; format: functional; settings: route intraperitoneal; method in brief: as §1
# Mus musculus [11] = assay: BDF1 male mice were administered with 25 mg/kg orally and percent change in iron levels was determined in urine; format: functional; settings: dose 100 mg/kg; route intraperitoneal; in the assay text read “100 mg/kg intraperitoneally” for “25 mg/kg orally”
# Mus musculus [12] = assay: BDF1 male mice were administered with 200 mg/kg orally and percent change in iron levels was determined in liver; format: functional; settings: route oral; method in brief: as §1
# [13] = Half life was determined at pH 10.5 in the presence of Fe(III) Half life was determined Titrimetrically; format: ADME; settings: pH 7.5; in the assay text read “pH 7.5” for “pH 10.5”
# Method in brief: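 Metal and chelator were each 5 × 10⁻⁴ M. Constant pH was held with 0.05 M NaOH. Hydrolysis rate came from base consumption, with first-order kinetics.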
# Mus musculus [14] = assay: BDF1 male mice were administered with 100 mg/kg orally and percent change in iron levels was determined in spleen; format: functional; settings: route intraperitoneal, in the assay text read “intraperitoneally” for “orally”; method in brief: as §1
# Mus musculus [15] = assay: BDF1 male mice were administered with 200 mg/kg orally and percent change in iron levels was determined in faeces; format: functional, Feces; settings: route oral; method in brief: as §1
# [16] = First order rate constant was determined Spectrophotometrically at pH 7.5 in the presence of Fe(III)
# Mus musculus [17] = assay: BDF1 male mice were administered with 25 mg/kg orally and percent change in iron levels was determined in faeces; format: functional, Feces; settings: dose 100 mg/kg; route intraperitoneal; in the assay text read “100 mg/kg intraperitoneally” for “25 mg/kg orally”
# [18] = Half life was determined at pH 7.5 in the presence of Fe(III) Half life was determined Spectrophotometrically
# Mus musculus [19] = assay: BDF1 male mice were administered with 200 mg/kg orally and percent change in iron levels was determined in spleen; format: functional; settings: route oral; method in brief: as §1
# [20] = First order rate constant was determined Titrimetrically) at pH 7.5 in the presence of Fe(III)
# Mus musculus [21] = assay: BDF1 male mice were administered with the compound and number of survivors was determined at a dose 100 mg/kg intraperitoneally out of 10 tested; format: functional; settings: route intraperitoneal; method in brief: as §3
smiles,measurement,setting,value
CC(C)(C)OC(=O)CN(CCN(CC(=O)OC(C)(C)C)Cc1ccccc1O)Cc1ccccc1O,Iron change,Mus musculus [1],-5%
same,Iron change,Mus musculus [2],-13%
same,Iron change,Mus musculus [3],6%
same,Iron change,Mus musculus [4],10%
same,No. of survivors,Mus musculus [5],10
same,Iron change,Mus musculus [6],-1%
same,Iron change,Mus musculus [7],5%
same,No. of survivors,Mus musculus [8],10
same,Iron change,Mus musculus [9],-27%
same,Iron change,Mus musculus [10],-1%
CCOC(=O)CN(CCN(CC(=O)OCC)Cc1ccccc1O)Cc1ccccc1O,Iron change,Mus musculus [11],240%
same,Iron change,Mus musculus [12],-49% and -63%
same,half-life,[13],34.8 min
same,Iron change,Mus musculus [14],4%
same,Iron change,Mus musculus [15],-77%
same,10E2 k1,[16],1.14 min⁻¹
same,Iron change,Mus musculus [17],26%
same,half-life,[18],60.6 min
same,Iron change,Mus musculus [19],-34%
same,No. of survivors,Mus musculus [5],8
same,10E2 k1,[20],1.99 min⁻¹
same,No. of survivors,Mus musculus [21],10

# — ChEMBL document CHEMBL1123309, “Esters and lactones of phenolic amino carboxylic acids: prodrugs for iron chelation” (J Med Chem, 1986)
